Results from ChEMBL document CHEMBL1221389, “Fluorescent schweinfurthin B and F analogs with anti-proliferative activity” (2010).
pEC50: −log10 of the molar value. The source made the active and inactive calls. The rule behind the calls is not given here.

Key:
A549 = experiment: Cytotoxicity against human A549 cells after 44 hrs by MTT assay; format: functional; details: A549, 44 h, read-out: ED50 (the source's name)
Summary of the method: (§1)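 Exposure to compound lasted 44 h. SF-295 cells were kept in RPMI 1640 and A549 cells in F-12, each with 10% FBS, antibiotics and L-glutamine, at 37 °C and 5% CO2. Medium was then replaced with MTT-containing medium (phenol red-free RPMI for SF-295, F-12 for A549) up to 48 h total. Cells were solubilized overnight at room temperature in HCl/Triton X-100/isopropanol stop solution, and absorbance was read at 540 and 650 nm. ED50 was derived from the dose-response.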

SF-295 [1] = experiment: Cytotoxicity against human SF295 cells after 44 hrs by MTT assay; format: functional; details: SF-295, 44 h, read-out: ED50 (the source's name); summary of the method: as §1
SF-295 [2] = experiment: Cellular uptake in human SF295 cells assessed as perinuclear localization at 500 nM after 24 hrs by fluorescence microscopy; format: functional, cell-based
Summary of the method: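 SF-295 glioma cells, from NCI, grown in RPMI 1640 with 10% FBS, amphotericin B, penicillin/streptomycin and L-glutamine at 37 °C, 5% CO2. Plated on coverslips and exposed to compound at 500 nM for 24 h at about 45% confluency. Then washed three times in PBS, fixed in 4% formaldehyde for 15 min, nuclei stained with DAPI, and compound fluorescence imaged.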

Compound	pEC50 (A549)	pEC50 (SF-295 [1])	Activity (SF-295 [2])
COc1cc(/C=C/c2cc3c(c(OC)c2)O[C@]2(C)C[C@@H](O)[C@@H](O)C(C)(C)[C@H]2C3)cc(O)c1/C=C/c1ccc([N+](=O)[O-])cc1	6.15	7.40	–
COc1cc(/C=C/c2cc3c(c(OC)c2)O[C@]2(C)CC[C@@H](O)C(C)(C)[C@H]2C3)cc(O)c1/C=C/c1ccc(N)cc1	5.52	6.40	–
COc1cc(/C=C/c2cc3c(c(OC)c2)O[C@]2(C)CC[C@@H](O)C(C)(C)[C@H]2C3)cc(O)c1/C=C/c1ccc([N+](=O)[O-])cc1	5.57	7.00	Active
COc1cc(/C=C/c2cc3c(c(OC)c2)O[C@]2(C)C[C@@H](O)[C@@H](O)C(C)(C)[C@H]2C3)cc(O)c1/C=C/c1ccc(N)cc1	5.49	7.70	–
COc1cc(/C=C/c2cc(O)c(/C=C/c3ccc([N+](=O)[O-])cc3)c(O)c2)cc2c1O[C@]1(C)CC[C@@H](O)C(C)(C)[C@H]1C2	6.10	7.30	–
COc1ccc(/C=C/c2cc(O)c(/C=C/c3ccc(N)cc3)c(OC)c2)cc1OC	< 5.00	< 6.00	–
COc1ccc(/C=C/c2cc(O)c(/C=C/c3ccc([N+](=O)[O-])cc3)c(OC)c2)cc1OC	< 5.00	< 6.00	–
